Measured values as given in ChEMBL document CHEMBL4665801, “Pyrazole-Based Lactate Dehydrogenase Inhibitors with Optimized Cell Activity and Pharmacokinetic Properties” (J Med Chem, 2020).
The source made the active and inactive calls. Unless noted, no cut-off for these calls is given here.

Experiments:
[1] = Half life in human liver cytoplasm; type: ADME, subcellular
[2] = Genotoxicity in Salmonella typhimurium by Ames test; type: toxicity; conditions: salmonella enterica subsp. enterica serovar typhimurium
Homo sapiens = species: Homo sapiens; assay: Inhibition of LDH in human A673 cells assessed as decrease in extracellular acidification rate at 0.5 to 5 uM preincubated for 1 hr followed by subsequent injections of glucose/oligomycin at 48 mins by seahorse XF GST based assay; type: cell-based; conditions: dose microM 0.5-5, time 108.0 min
Summary of the method: (§1)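 A673 cells in DMEM with 10% FBS were plated 24 h ahead, then switched to Seahorse basic DMEM with 2 mM glutamine, pH 7.4, and held 1 h at 37 °C without CO2. ECAR was recorded after inhibitor injection at increasing concentrations. At 48 min, glucose (10 mM final), oligomycin (1 μg/mL final) and 2-DG (50 mM final) were injected in sequence.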

[3] = Kinetic aqueous solubility of the compound in pH 7.4 PBS buffer at 150 uM measured after 6 hrs by shake flask method; type: physicochemical; conditions: read-out: Kinetic_solubility
Summary of the method: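 μSOL kinetic solubility. 10 mM DMSO stocks were diluted with 1-propanol cosolvent to 150 μM final in aqueous pH 7.4 and equilibrated 6 h at room temperature. After filtration, filtrate concentration was read by UV absorbance against a 17 μM reference.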

[4] = Permeability of compound at pH 7.4 […] incubated for 1 hr by PAMPA-BBB assay; type: ADME; conditions: pH 7.4, 1 h
Summary of the method: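 Double-sink PAMPA with 10% porcine brain lipid extract in phospholipid/alkane membrane. 10 mM DMSO stocks were diluted to 0.05 mM at pH 7.4 and stirred 1 h at room temperature. Donor and acceptor were quantified by UV against reference and blank. Results in 10⁻⁶ cm/s.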

[5] = Permeability of compound at pH 7.4 incubated for 30 mins by PAMPA; type: ADME; conditions: pH 7.4, 0.5 h
Summary of the method: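 Stirred double-sink PAMPA with GI-tract lipid/dodecane membrane, pH 7.4 on both sides. Compound was diluted from 10 mM DMSO stock to 0.05 mM (0.5% DMSO final), with 30 min permeation at room temperature. Donor and acceptor were read by UV. Results in 10⁻⁶ cm/s.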

[6] = Half life in rat liver cytoplasm; type: ADME, subcellular
[7] = target: T1, L-lactate dehydrogenase A chain (Homo sapiens, UniProt P00338); assay: Inhibition of recombinant human LDHA using sodium pyruvate as substrate preincubated for 5 mins followed by diaphorase/resazurin addition and measured after 20 mins by fluorescence based assay
[8] = Terminal half life in CD-1 mouse at 10 mg/kg, iv and measured up to 24 hrs by LC/MS-MS analysis; type: ADME, organism-based; conditions: in vivo
Summary of the method: (§2)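 Male CD1 mice, about 6–8 weeks old and 20–30 g, received 10 mg/kg IV in 0.1 M NaOH in PBS adjusted to pH 7–8.5, made fresh on the day of dosing. Three mice per cohort. Blood was taken from the dorsal metatarsal vein at 5, 15, 30 min and 1, 2, 4, 8, 12, 24 h into heparin tubes. Plasma was spun at 4 °C, stored at –75 °C and analysed by LC–MS/MS. For IV dosing Cmax = C0.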

[9] = Half life in mouse liver microsomes at 1 uM in presence of NADPH by LC-MS/MS; type: ADME, Microsome
Summary of the method: (§3)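 Time-course stability in human or mouse liver microsomes, or mouse hepatocytes, in the presence of NADPH and UDPGA. Parent compound was monitored at five time points to derive T1/2.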

Mus musculus = assay: In vivo inhibition of LDH in human A673 cells xenografted athymic nude CrTac:NCr-Foxn1nu mouse assessed as reduction in tumor LDH activity at 50 mg/kg, iv after 1 hr by NADH-based UV-VIS spectrometric method relative to control; type: functional, organism-based
Summary of the method: (§4)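 Female athymic nude mice carried SQ A673 flank xenografts (2 million cells) and received a single IV dose of 50 mg/kg in PBS-based vehicle. Four mice per time point were sacrificed at 1, 3, 6 and 24 h. Frozen tumor (10–50 mg) was pulverized and lysed in PBS pH 7.4 with 0.1% Triton X-100 on ice for 1 h. Cleared lysate (10–20 μg) was assayed with 10 mM pyruvate and 0.3 mM final NADH, reading NADH oxidation at 340 nm at 37 °C.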

[10] = Metabolic stability in dog hepatocytes; type: ADME, cell-based, Canis lupus familiaris, Hepatocyte
[11] = target: L-lactate dehydrogenase B chain (Homo sapiens) (UniProt P07195); assay: Inhibition of recombinant human LDHB using sodium pyruvate as substrate preincubated for 5 mins followed by diaphorase/resazurin addition and measured after 20 mins by fluorescence based assay
L-lactate dehydrogenase B chain (Homo sapiens), sequence (P07195 2-334 limits assumed): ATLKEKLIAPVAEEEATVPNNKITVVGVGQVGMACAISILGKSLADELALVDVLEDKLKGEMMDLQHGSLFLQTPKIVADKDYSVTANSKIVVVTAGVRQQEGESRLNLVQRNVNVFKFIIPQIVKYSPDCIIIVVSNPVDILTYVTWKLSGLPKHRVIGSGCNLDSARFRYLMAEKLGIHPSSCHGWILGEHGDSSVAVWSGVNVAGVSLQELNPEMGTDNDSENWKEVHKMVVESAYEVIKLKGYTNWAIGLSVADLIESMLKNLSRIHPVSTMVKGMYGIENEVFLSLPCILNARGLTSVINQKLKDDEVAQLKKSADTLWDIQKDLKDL

[12] = Protein binding in mouse plasma assessed as free fraction; type: ADME, cell-free
[13] = AUClast in CD-1 mouse at 10 mg/kg, iv and measured up to 24 hrs by LC/MS-MS analysis; type: ADME, organism-based; design: route intravenous, dose 10 mg/kg, time <=24; conditions: in vivo; summary of the method: as §2
[14] = In vivo inhibition of LDH in human A673 cells xenografted athymic nude CrTac:NCr-Foxn1nu mouse assessed as reduction in tumor LDH activity at 50 mg/kg, iv after 6 hrs by UV-VIS spectrometric method relative to control; type: functional; summary of the method: as §4
[15] = Volume of distribution at steady state in CD-1 mouse at 10 mg/kg, iv and measured up to 24 hrs by LC/MS-MS analysis; type: ADME, organism-based; conditions: in vivo; summary of the method: as §2
[16] = target: T1, L-lactate dehydrogenase A chain; assay: Inhibition of GS[HiBiT]GS-tagged LDHA (unknown origin) expressed in HEK-293T cells measured after 1 hr by […]; type: cell-based
Summary of the method: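 HEK293T cells were transiently transfected for 24 h with CMV-driven LDHA carrying a C-terminal GS[HiBiT]GS tag, then reseeded at 2500 cells/well in DPBS with Ca/Mg and 1 g/L glucose. […] Cells were lysed with NP40, and 11S (100 nM final) plus furimazine was added.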

[17] = target: T1, L-lactate dehydrogenase A chain; assay: Binding affinity to human His-tagged LDHA by SPR analysis
Summary of the method: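 SPR on a Mass-1 instrument gave K_D and k_off. Residence time τ was calculated as 1/k_off (s⁻¹).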

[18] = target: T1, L-lactate dehydrogenase A chain; assay: Inhibition of LDHA in human A673 cells assessed as decrease in lactate production incubated for 2 hrs by lactate oxidase-coupled fluorescence based assay; type: cell-based
MIA PaCa-2 = assay: Cytotoxicity against human MIA PaCa-2 cells assessed as reduction in cell viability after 48 hrs by CellTiter-Glo assay; type: functional, cell-based; conditions: MIA PaCa-2, 48 h
[19] = Half life in mouse plasma; type: ADME, cell-free
Summary of the method: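 Stability in mouse plasma was followed at five time points, with T1/2 derived from parent remaining.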

Cytochrome P450 = assay: Induction of CYP450 (unknown origin) at 10 uM; type: ADME, protein assay; conditions: human
[20] = Metabolic stability in mouse hepatocytes; type: ADME, cell-based, Hepatocyte; summary of the method: as §3
Sus scrofa = species: Sus scrofa; assay: Inhibition of porcine heart MDH using malic acid as substrate preincubated for 10 mins followed by substrate addition and measured after 5 mins by resazurin based fluorescence based assay; conditions: time 15.0 min
[21] = Half life in rat liver microsomes at 1 uM in presence of NADPH by LC-MS/MS; type: ADME, Microsome
[22] = target: T1, L-lactate dehydrogenase A chain; assay: Inhibition of LDHA in human A673 cells assessed as decrease in extracellular acidification rate at 0.5 to 5 uM preincubated for 1 hr followed by glucose/oligomycin/2-DG addition at 48 mins by seahorse XF GST based assay; type: cell-based; conditions: dose microM 0.5-5, time 108.0 min; summary of the method: as §1
[23] = Half life in mouse liver cytoplasm; type: ADME, subcellular
[24] = Metabolic stability in rat hepatocytes; type: ADME, cell-based, Hepatocyte

Structure (SMILES)	half-life [1]	Activity [2]	inhibition (Homo sapiens)	solubility kinetic at 6 h, 150 µM [3]	permeability [4]	permeability [5]	half-life [6]	IC50 [7]	beta t1/2 [8]	half-life at 1 µM [9]	inhibition (Mus musculus)	half-life [10]	inhibition [11]	Fu [12]	AUClast [13]	inhibition in vivo at 50 mg/kg [14]	Vdss [15]	IC50 [16]	Kd [17]	IC50 [18]	also measured
Cc1ccc(C#Cc2cccc(-c3nn(-c4nc(C(=O)O)cs4)c(CC4CC4)c3Cc3ccc(S(N)(=O)=O)c(F)c3)c2)s1	> 2 h	Non-Toxic	inactive	> 70 µg/mL	9.6 10^-6 cm/s	2.2 10^-6 cm/s	> 2 h	40 nM	5.3 h	> 2 h	Active	> 2.5 h	Active	4.4%	16530 ng·h/mL	80%	1.7 L/kg	119 nM	0.0634 nM	760 nM	IC50 (MIA PaCa-2): 347 nM; t1/2 [19]: > 4 h; Activity (Cytochrome P450): Not Active; half-life [20]: > 2.5 h; inhibition (Sus scrofa): inactive; half-life at 1 µM [21]: > 2 h; inhibition [22]: Active; half-life [23]: > 2 h; half-life [24]: > 2.5 h
Cc1ccc(C#Cc2cc(-c3nn(-c4nc(C(=O)O)cs4)c(CC4CC4)c3Cc3ccc(S(N)(=O)=O)c(F)c3)ccc2F)s1	> 2 h	Non-Toxic	inactive	> 70 µg/mL	16 10^-6 cm/s	10.4 10^-6 cm/s	> 2 h	57 nM	5.2 h	> 2 h	Active	> 2.5 h	Active	0.7%	10570 ng·h/mL	60%	1.79 L/kg	106 nM	0.0667 nM	873 nM	IC50 (MIA PaCa-2): 257 nM; t1/2 [19]: > 4 h; Activity (Cytochrome P450): Not Active; half-life [20]: > 2.5 h; inhibition (Sus scrofa): inactive; half-life at 1 µM [21]: > 2 h; inhibition [22]: Active; half-life [23]: > 2 h; half-life [24]: > 2.5 h
